Experimental data taken from ChEMBL document CHEMBL1165950, “Design and synthesis of new potent anticancer pyrazoles with high FLT3 kinase inhibitory selectivity” (Bioorg Med Chem, 2010).

Columns and labels:
Assay type in all cases: functional
A498 [1] = assay: Cytotoxicity against human A498 cells assessed as cell growth at 1 uM after 48 hrs by sulforhodamine B assay; conditions: A498, 48 h, read-out: Activity
In short: (§1)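 NCI-60 five-dose screen. Cells were grown in RPMI 1640 with 5% FBS and 2 mM L-glutamine, plated at 5000–40,000 cells/well and preincubated for 24 h. Time-zero plates were TCA-fixed. DMSO-solubilized drug was added at five concentrations (10-fold or ½-log serial dilutions) for 48 h at 37 °C, 5% CO2. Cells were TCA-fixed, stained with 0.4% SRB and read at 515 nm. Percent growth used time-zero, control and test absorbances.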

UACC-257 [2] = assay: Cytotoxicity against human UACC257 cells assessed as cell growth at 0.01 uM after 48 hrs by sulforhodamine B assay; conditions: UACC-257, 48 h, read-out: Activity
786-0 = assay: Cytotoxicity against human 786-0 cells assessed as cell growth at 10 uM; conditions: read-out: Activity
In short: (§2)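 Single-dose NCI-60 screen at 10 µM. Cells were grown in RPMI 1640 with 5% FBS and 2 mM L-glutamine, then treated for 48 h at 37 °C. Protein was measured by SRB staining with absorbance at 515 nm. Percentage growth was recorded, and inhibition percentage was calculated as 100 minus growth percentage.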

PC-3 = assay: Cytotoxicity against human PC3 cells assessed as cell growth at 100 nM after 48 hrs by sulforhodamine B assay; conditions: PC-3, 48 h, read-out: Activity
SF-295 = assay: Cytotoxicity against human SF295 cells assessed as cell growth at 0.01 uM after 48 hrs by sulforhodamine B assay; conditions: SF-295, 48 h, read-out: Activity
SN12C = assay: Cytotoxicity against human SN12C cells assessed as cell growth at 0.01 uM after 48 hrs by sulforhodamine B assay; conditions: read-out: Activity
OVCAR-5 = assay: Cytotoxicity against human OVCAR5 cells assessed as cell growth at 0.01 uM after 48 hrs by sulforhodamine B assay; conditions: OVCAR-5, 48 h, read-out: Activity
KM12 [3] = assay: Cytotoxicity against human KM12 cells assessed as cell growth at 1 uM after 48 hrs by sulforhodamine B assay; conditions: KM12, 48 h, read-out: Activity
NCI/ADR-RES = assay: Cytotoxicity against human NCI/ADR-RES cells assessed as cell growth at 1 uM after 48 hrs by sulforhodamine B assay; conditions: read-out: Activity
SK-OV-3 = assay: Cytotoxicity against human SKOV3 cells assessed as cell growth at 0.001 uM after 48 hrs by sulforhodamine B assay; conditions: SK-OV-3, 48 h, read-out: Activity
TK-10 [4] = assay: Cytotoxicity against human TK10 cells assessed as cell growth at 0.01 uM after 48 hrs by sulforhodamine B assay; conditions: TK-10, 48 h, read-out: Activity
[5] = Cytotoxicity against human Hs 578T cells assessed as cell growth at 100 nM after 48 hrs by sulforhodamine B assay; conditions: read-out: Activity
SNB-19 [6] = assay: Cytotoxicity against human SNB19 cells assessed as cell growth at 100 nM after 48 hrs by sulforhodamine B assay; conditions: SNB-19, 48 h, read-out: Activity
OVCAR-4 = assay: Cytotoxicity against human OVCAR4 cells assessed as cell growth at 0.001 uM after 48 hrs by sulforhodamine B assay; conditions: OVCAR-4, 48 h, read-out: Activity
COLO 205 = assay: Cytotoxicity against human COLO205 cells assessed as cell growth at 10 uM after 48 hrs by sulforhodamine B assay; conditions: COLO 205, 48 h, read-out: Activity
A549 = assay: Cytotoxicity against human A549 cells assessed as cell growth at 1 uM after 48 hrs by sulforhodamine B assay; conditions: A549, 48 h, read-out: Activity; in short: as §1
SNB-19 [7] = assay: Growth inhibition of human SNB19 cells after 48 hrs by sulforhodamine B assay; conditions: SNB-19, 48 h; for CC50: read-out: LC50 (the source's name)
In short: (§3)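 NCI 60-cell screen, five-dose mode. Cells grown in RPMI 1640 with 5% FBS and 2 mM L-glutamine and plated at 5000-40,000 cells/well according to doubling time. After 24 h preincubation, a Tz plate was TCA-fixed. Five concentrations (10-fold or 1/2 log dilutions) were applied for 48 h at 37 °C. SRB staining read at 515 nm. IC50 taken from [(Ti-Tz)/(C-Tz)]×100 = 50.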

SF-268 = assay: Cytotoxicity against human SF268 cells assessed as cell growth at 100 nM after 48 hrs by sulforhodamine B assay; conditions: SF-268, 48 h, read-out: Activity
UACC-257 [8] = assay: Cytotoxicity against human UACC257 cells assessed as cell growth at 100 nM after 48 hrs by sulforhodamine B assay; conditions: UACC-257, 48 h, read-out: Activity
KM12 [9] = assay: Cytotoxicity against human KM12 cells assessed as cell growth at 10 uM after 48 hrs by sulforhodamine B assay; conditions: KM12, 48 h, read-out: Activity
NCI-H23 = assay: Cytotoxicity against human NCI-H23 cells assessed as cell growth at 100 nM after 48 hrs by sulforhodamine B assay; conditions: NCI-H23, 48 h, read-out: Activity
NCI-H460 [10] = assay: Growth inhibition of human NCI-H460 cells after 48 hrs by sulforhodamine B assay; conditions: NCI-H460, 48 h; for CC50: read-out: LC50 (the source's name); in short: as §3
NCI-H460 [11] = assay: Cytotoxicity against human NCI-H460 cells assessed as cell growth at 10 uM after 48 hrs by sulforhodamine B assay; conditions: NCI-H460, 48 h, read-out: Activity
TK-10 [12] = assay: Cytotoxicity against human TK10 cells assessed as cell growth at 10 uM; conditions: read-out: Activity
In short: (§4)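 NCI-60 screen: cells grown in RPMI 1640 with 5% FBS and 2 mM L-glutamine, plated at 5000–40,000 cells/well according to doubling time, and preincubated 24 h at 37 °C, 5% CO2. The single 10 µM dose (DMSO stock) was added, then incubated 48 h. Cells were TCA-fixed and stained with 0.4% SRB, read at 515 nm, and growth % calculated against time-zero and control plates.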

[13] = Cytotoxicity against human Hs 578T cells assessed as cell growth at 10 uM after 48 hrs by sulforhodamine B assay; conditions: read-out: Activity
MDA-MB-468 = assay: Cytotoxicity against human MDA-MB-468 cells assessed as cell growth at 10 uM; conditions: read-out: Activity; in short: as §4
LOX IMVI = assay: Cytotoxicity against human LOXIMVI cells assessed as cell growth at 10 uM after 48 hrs by sulforhodamine B assay; conditions: read-out: Activity
HCT-15 = assay: Cytotoxicity against human HCT15 cells assessed as cell growth at 10 uM; conditions: read-out: Activity; in short: as §2
OVCAR-3 = assay: Cytotoxicity against human OVCAR-3 cells assessed as cell growth at 10 uM after 48 hrs by sulforhodamine B assay; conditions: OVCAR-3, 48 h, read-out: Activity
A498 [14] = assay: Cytotoxicity against human A498 cells assessed as cell growth at 100 nM after 48 hrs by sulforhodamine B assay; conditions: A498, 48 h, read-out: Activity; in short: as §1
TK-10 [15] = assay: Growth inhibition of human TK10 cells after 48 hrs by sulforhodamine B assay; conditions: TK-10, 48 h; for CC50: read-out: LC50 (the source's name); in short: as §3
MDA-MB-435 = assay: Cytotoxicity against human MDA-MB-435 cells assessed as cell growth at 10 uM; conditions: read-out: Activity; in short: as §4

SMILES	growth at 1 µM (A498 [1]) [%]	growth at 0.01 µM (UACC-257 [2]) [%]	growth at 10 µM (786-0) [%]	growth at 0.1 µM (PC-3) [%]	growth at 0.01 µM (SF-295) [%]	growth at 0.01 µM (SN12C) [%]	growth at 0.01 µM (OVCAR-5) [%]	growth at 1 µM (KM12 [3]) [%]	growth at 1 µM (NCI/ADR-RES) [%]	growth at 0.001 µM (SK-OV-3) [%]	growth at 0.01 µM (TK-10 [4]) [%]	growth at 0.1 µM [5] [%]	growth at 0.1 µM (SNB-19 [6]) [%]	growth at 0.001 µM (OVCAR-4) [%]	growth at 10 µM (COLO 205) [%]	growth at 1 µM (A549) [%]	GI50 (SNB-19 [7]) [µM]	TGI (SNB-19 [7]) [µM]	CC50 (SNB-19 [7]) [µM]	growth at 0.1 µM (SF-268) [%]	further results
COc1cc(C)cc(-c2nn(CC#N)cc2-c2ccc(-c3cccc(C(C)=O)c3)nc2)c1	-21	85	18	85	98	88	68	4	-16	86	100	61	99	99	-62	21	6.62	> 100	> 100	91	growth at 0.1 µM (UACC-257 [8]): 70%; growth at 10 µM (KM12 [9]): -25%; growth at 0.1 µM (NCI-H23): 88%; GI50 (NCI-H460 [10]): 2.04 µM; TGI (NCI-H460 [10]): 5.72 µM; CC50 (NCI-H460 [10]): 26.6 µM; growth at 10 µM (NCI-H460 [11]): -81%; growth at 10 µM (TK-10 [12]): 27.3%; growth at 10 µM [13]: -57%; growth at 10 µM (MDA-MB-468): -30.5%; growth at 10 µM (LOX IMVI): 6%; growth at 10 µM (HCT-15): 23.4%; growth at 10 µM (OVCAR-3): -64%; growth at 0.1 µM (A498 [14]): 53%; GI50 (TK-10 [15]): 3.28 µM; TGI (TK-10 [15]): 11.5 µM; CC50 (TK-10 [15]): > 100 µM; growth at 10 µM (MDA-MB-435): -27.8%
COc1cc(C)cc(-c2c(-c3ccnc(-c4ccc(C(C)=O)cc4)c3)cnn2CC#N)c1	17	81	67.2	83	98	93	70	9	11	86	100	71	99	102	-67	25	> 100	> 100	> 100	85	growth at 0.1 µM (UACC-257 [8]): 81%; growth at 10 µM (KM12 [9]): 10%; growth at 0.1 µM (NCI-H23): 95%; GI50 (NCI-H460 [10]): 2.41 µM; CC50 (NCI-H460 [10]): > 100 µM; growth at 10 µM (NCI-H460 [11]): 2%; growth at 10 µM (TK-10 [12]): 72.6%; growth at 10 µM [13]: -27%; growth at 10 µM (MDA-MB-468): 26%; growth at 10 µM (LOX IMVI): 21%; growth at 10 µM (HCT-15): 53.3%; growth at 10 µM (OVCAR-3): -17%; growth at 0.1 µM (A498 [14]): 65%; TGI (TK-10 [15]): > 100 µM; CC50 (TK-10 [15]): > 100 µM; growth at 10 µM (MDA-MB-435): 10.6%
COc1cc(C)cc(-c2c(-c3ccnc(-c4ccc(N(C)C)cc4)c3)cnn2CC#N)c1	17	38	-1.5	11	56	75	73	-43	7	102	75	23	27	92	4	5	0.362	> 100	> 100	29	growth at 0.1 µM (UACC-257 [8]): 41%; growth at 10 µM (KM12 [9]): -49%; growth at 0.1 µM (NCI-H23): 28%; GI50 (NCI-H460 [10]): 0.0577 µM; TGI (NCI-H460 [10]): 0.282 µM; CC50 (NCI-H460 [10]): 4.99 µM; growth at 10 µM (NCI-H460 [11]): -55%; growth at 10 µM (TK-10 [12]): 36.6%; growth at 10 µM [13]: 16%; growth at 10 µM (MDA-MB-468): -23.1%; growth at 10 µM (LOX IMVI): 10%; growth at 10 µM (HCT-15): 8.33%; growth at 10 µM (OVCAR-3): 1%; growth at 0.1 µM (A498 [14]): 10%; GI50 (TK-10 [15]): 0.636 µM; TGI (TK-10 [15]): > 100 µM; CC50 (TK-10 [15]): > 100 µM; growth at 10 µM (MDA-MB-435): -14.7%
